Data as given in ChEMBL document CHEMBL1143755, “Food web-specific biomagnification of persistent organic pollutants” (Science, 2007).

Key:
[1] = Octanol-water partition coefficient, log KOW of the compound; assay type: physicochemical
[2] = Octanol-air partition coefficient, log KOA of the compound; assay type: physicochemical
[3] = Biomagnification factors in Diporeia; assay type: ADME
Homo sapiens = species: Homo sapiens; assay: Biomagnification factors in human; assay type: ADME, organism-based; settings: in vivo
Outline: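 Modelled, not measured: a bioaccumulation model using fugacity D-values (respiration, diet, faeces, urine, metabolism, lactation, growth) gives BMF as fB/fD or CB/CD relative to diet. The Inuit diet is taken as Arctic fish and wildlife (caribou, ringed seal, walrus, beluga) plus southern Canadian agricultural foods, the latter simulated from Great Lakes food chains. KOA is evaluated at 37 °C.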

Row | Compound | logP ([1]; read-out: LogP) | log KOA [2] | BMF [3] | BMF (Homo sapiens) | logP [1]
1 | OC(c1ccc(Cl)cc1)(c1ccc(Cl)cc1)C(Cl)(Cl)Cl [DICOFOL] | 3.5 | 8.9 | < 1 | 76 | 
2 | ClC1(Cl)C2(Cl)C3(Cl)C4(Cl)C(Cl)(Cl)C5(Cl)C3(Cl)C1(Cl)C5(Cl)C24Cl (stereo unspecified) [MIREX] | 8.1 | 9.6 | 1 | 82 | 
3 | CCCN(CCC)c1c([N+](=O)[O-])cc(C(F)(F)F)cc1[N+](=O)[O-] [TRIFLURALIN] | 4.4 | 7.2 | < 1 | 28 | 
4 | Clc1cc(Cl)c(Cl)c(Cl)c1Cl [PENTACHLOROBENZENE] | 5 | 6.9 | < 1 | 16 | 
5 | Clc1cc(Cl)cc(Cl)c1 [1,3,5-TRICHLOROBENZENE] | 3.5 | 4.7 | < 1 | < 1 | 
6 | Cl[C@H]1[C@H](Cl)[C@@H](Cl)[C@H](Cl)[C@@H](Cl)[C@@H]1Cl [BETA-HEXACHLOROCYCLOHEXANE] | 3.8 | 8.9 | < 1 | 84 | 
7 | Brc1ccc(Oc2ccc(Br)cc2Br)c(Br)c1 | 6 | 9.8 | 2.2 | 98 | 
8 | Clc1cc(Cl)c(Cl)cc1Cl | 4.7 | 6.3 | < 1 | 5.9 | 
9 | Clc1cc(Cl)c(-c2cc(Cl)c(Cl)c(Cl)c2Cl)cc1Cl | 7.5 | 10.9 | 2.5 | 95 | 
10 | Clc1cc(Cl)c(-c2cc(Cl)c(Cl)cc2Cl)cc1Cl [2,2',4,4',5,5'-HEXACHLOROBIPHENYL] | 7.5 | 9.6 | 2.5 | 96 | 
11 | ClC(Cl)=C(Cl)C(Cl)=C(Cl)Cl [HEXACHLOROBUTADIENE] | 4.5 | 3.9 | < 1 | < 1 | 
12 | O=S(=O)(c1ccc(Cl)cc1)c1cc(Cl)c(Cl)cc1Cl [TETRADIFON] | 4.6 | 11.4 | < 1 | 97 | 
13 | Brc1c(Br)c(Br)c(Oc2c(Br)c(Br)c(Br)c(Br)c2Br)c(Br)c1Br |  | 13.1 | 1 | 8 | 9.9
14 | Clc1c(Cl)c(Cl)c(Cl)c(Cl)c1Cl [PERCHLOROBENZENE] | 5.5 | 7.7 | 1.8 | 55 | 
15 | O=S1OC[C@@H]2[C@H](CO1)[C@@]1(Cl)C(Cl)=C(Cl)[C@@]2(Cl)C1(Cl)Cl (stereo partly specified) | 3.7 | 7.1 | < 1 | 23 | 
16 | C=Cc1ccccc1 [STYRENE] | 2.5 | 4.9 | < 1 | < 1 | 
17 | Cc1c([N+](=O)[O-])c(C)c([N+](=O)[O-])c(C(C)(C)C)c1[N+](=O)[O-] | 4.1 | 8.9 | < 1 | 89 | 
18 | ClC1=C(Cl)[C@]2(Cl)[C@@H]3[C@@H]4C[C@@H]([C@H]5O[C@@H]45)[C@@H]3[C@@]1(Cl)C2(Cl)Cl [DIELDRIN] | 5.4 | 8.8 | 1.7 | 93 | 
19 | Brc1ccc(Oc2cc(Br)c(Br)cc2Br)c(Br)c1 | 6.8 | 11.2 | 2.5 | 98 | 
